Compound activity as filed in PubChem BioAssay.
Only some compounds are listed: those with a hit (about 1.2% of all), similar ones and a draw of the others.
IDE act – boosts human insulin-degrading enzyme activity in HEK cells | FAbeta-B cleavage, fluorescence polarization; 0% vehicle, 100% cell-free pure enzyme wells | 340,000 tested, 0.073% active | P14735 | activation, % at 5.96 µM;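 active = activation above the mean of all tested compounds plus 3 SD, set per screening campaign, cut at about 17% in these data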
ASAP1 GAP inh – inhibitors of human ASAP1 ArfGAP activity | 360,000 tested, 0.19% active | Q9ULH1 | ASAP1-stimulated ARF1 GTP hydrolysis, GDP FP detection | inhibition, % at 16.5 µM; in the data active = inhibition above about 25%
ARFGAP1 inhibitor – inhibitors of rat ARFGAP1; 360,000 tested, 0.26% active; Q62848; Arfgap1-stimulated ARF1 GTP hydrolysis, GDP FP detection; inhibition, % at 16.5 µM;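 active = inhibition above a per-plate limit, mean inhibition of low control wells plus 3 SD, cut at about 25% in these data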
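Assay system: purified rat His6-Arfgap1 residues 1-136 (GAP domain); Reagent: human Δ17 ARF1 bound to GTP; Dosing: 16.5 µM single point, 1.26% DMSO; Times: GTP hydrolysis reaction 2 h at 25 °C; Signal: FP, GDP Alexa 633 tracer displaced from anti-GDP antibody, 620/688 nm; Measure: % inhibition from polarization.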
PREPL inhibitor – human PREPL enzyme inhibition | inhibition, % at 5.96 µM | recombinant PREPL, fluorescence polarization activity-based probe | Q4J6C6 | 320,000 tested, 0.68% active
Target sequence (Q4J6C6 whole entry, looked up): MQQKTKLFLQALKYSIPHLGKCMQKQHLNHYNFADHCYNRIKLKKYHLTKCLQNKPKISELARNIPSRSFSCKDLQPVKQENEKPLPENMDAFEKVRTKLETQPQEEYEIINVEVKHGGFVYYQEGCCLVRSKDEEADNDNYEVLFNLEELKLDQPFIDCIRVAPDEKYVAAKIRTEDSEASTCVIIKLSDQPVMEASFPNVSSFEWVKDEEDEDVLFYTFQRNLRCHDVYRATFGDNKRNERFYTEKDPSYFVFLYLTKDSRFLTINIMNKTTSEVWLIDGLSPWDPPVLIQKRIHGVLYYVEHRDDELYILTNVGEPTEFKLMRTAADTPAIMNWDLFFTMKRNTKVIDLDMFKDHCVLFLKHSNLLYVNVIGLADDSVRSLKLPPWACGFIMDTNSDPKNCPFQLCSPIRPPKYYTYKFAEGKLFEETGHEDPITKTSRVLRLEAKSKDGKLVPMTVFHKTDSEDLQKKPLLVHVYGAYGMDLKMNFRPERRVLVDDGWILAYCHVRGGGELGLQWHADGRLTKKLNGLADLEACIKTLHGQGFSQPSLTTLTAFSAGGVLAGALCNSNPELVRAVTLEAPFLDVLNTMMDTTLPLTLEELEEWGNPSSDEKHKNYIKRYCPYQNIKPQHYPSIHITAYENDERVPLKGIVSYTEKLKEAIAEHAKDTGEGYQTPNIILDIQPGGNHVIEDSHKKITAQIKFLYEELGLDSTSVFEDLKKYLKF
IDE inh – inhibitors of human insulin-degrading enzyme in cells; P14735; HEK cells, FAbetaB cleavage, fluorescence polarization; inhibition, % at 5.59 µM; 320,000 tested, 0.41% active;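 active = percent inhibition above the average of all tested compounds plus 3 SD, set per screening campaign, cut at about 16% in these data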;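 note: IDE supplied by intact live HEK cells; FP after avidin binding of uncleaved biotin substrate so inhibition keeps polarization high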
PREPL confirm – confirmation of human PREPL enzyme inhibitors; recombinant PREPL, fluorescence polarization activity probe; inhibition, % at 5.96 µM; shares compounds with PREPL inhibitor; 2,000 tested, 67% active
A number is an active result; . = inactive; / = not tested or not shown. Cut-off read from the data, not from the text of the source, unless noted: active = inhibition above about 43%; inactive = the rest.

SMILES | IDE act | ASAP1 GAP inh | ARFGAP1 inhibitor | PREPL inhibitor | IDE inh | PREPL confirm
O=C(c1ccc(Cl)cc1)N1CCN(c2ccc([N+](=O)[O-])c(NCc3cccnc3)c2)CC1 | . | . | . | . | . | /
CCN(C(=O)COC(=O)/C=C/c1ccccc1)C1CCCCC1 | . | . | . | . | . | /
COc1ccccc1Nc1c2c(nc3ccc(N)cc13)CCCC2 | . | . | . | 44 | . | .
Cn1c(CNC(=O)c2ccccc2F)nnc1SCC(=O)c1ccccc1 | . | . | . | . | . | /
COc1ccc(/C=C2\SC(N)=NC2=O)cc1 | . | . | . | / | / | /
Cc1noc(C)c1COc1ccccc1C(=O)NC1CCC(C)CC1 (configuration not stated) | . | . | . | . | . | /
CCn1c2ccccc2c2cc(NC(=O)c3coc(=O)c(Br)c3)ccc21 | / | . | . | . | . | /
Cc1ccc(C2CC(c3ccc(C)cc3)n3nc(N)nc3N2)cc1 (configuration not stated) | . | . | . | 53 | . | 48
CC(C)(C)[C@@H]1COC(=O)[C@H](Cc2ccc(F)cc2)C/C=C\C[C@@H](CC(=O)N(CCO)Cc2ccccc2)C(=O)N1 | . | . | . | 48 | . | 46
COCCn1c(CN(C)Cc2ccccc2)nc2c1c(=O)n(C)c(=O)n2C | . | . | . | 53.0 | . | .
COc1ccc(CNC(=O)C(=O)NCC2CCCN2S(=O)(=O)c2cccs2)cc1 (configuration not stated) | . | . | . | . | . | /
CCC/C(C#Cc1cc(OC)cc(OC)c1)=C1/c2ccccc2C(=O)N1c1ccccc1 | . | . | . | . | . | /
Cc1cccc(OCC(=O)Nc2ccc(N3CCN(C(=O)c4ccco4)CC3)cc2)c1C | . | . | . | 48.1 | . | 47.3
O=C1CCC(=O)c2ccc3c4c(ccc1c24)CC3 | . | . | . | / | / | /
Cc1noc(C)c1S(=O)(=O)N(C)C[C@H]1Oc2c(NC(=O)Nc3ccccc3)cccc2C(=O)N([C@H](C)CO)C[C@@H]1C | . | . | . | . | . | /
NC(=O)c1cnn(-c2ccc3ccccc3c2)c1N | . | . | . | . | . | /
CN1CCN(c2ccc(NC(=O)COc3ccc4ccccc4c3)cc2)CC1 | . | . | . | 52 | . | 58
Nc1cc(=O)n(Cc2ccccc2)c(N)c1C(=O)NCc1ccccc1 | / | . | . | / | / | /
COC(=O)CCC(=O)OC1(C)C(=O)C2=CN(CC(C)C)C(c3ccc(OC)cc3)=CC2=C(Br)C1=O (configuration not stated) | / | / | / | 74 | . | 48
O=C(c1ccc(CNc2c(N3CCCC3)c(=O)c2=O)cc1)N1CC=C(c2ccccc2)CC1 | . | . | . | 43 | . | .
COC(=O)CCC(=O)OC1(C)C(=O)C=C2C=C(C3CC3)N(Cc3ccc(OC)cc3)C=C2C1=O (configuration not stated) | . | . | . | 59 | . | .
O=C1N[C@@H](c2ccccc2)COC(=O)[C@H](Cc2ccc(F)cc2)CC/C=C/C[C@@H]1CC(=O)N(CCO)Cc1ccccc1 | . | . | . | 57 | . | 46
CN(C)CCCNC(=O)C[C@H]1C[C@H](C(=O)N2CCOCC2)[C@@]2(CCC3CCCC3)c3[nH]c4cc(CCC(=O)N(C)C)ccc4c3CCN2C1=O | . | . | . | / | / | /
CCN1C(=S)SC(=O)C1=C1C=C(C)OC(C)=C1 | . | . | . | . | . | /
COc1ccc(NC(=O)c2sc3ncn(CC(=O)N4CCN(c5ccccn5)CC4)c(=O)c3c2C)cc1OC | . | . | . | 58 | . | 49
SMILES | IDE act | ASAP1 GAP inh | ARFGAP1 inhibitor | PREPL inhibitor | IDE inh | PREPL confirm
COc1ccc(Br)cc1/C=N/NC(=O)c1cc(Br)ccc1O | / | / | / | . | . | /
CC(=O)N1CCN(c2ccc(NC(=O)COc3ccc(Cl)cc3Cl)cc2)CC1 | . | . | . | 52.7 | . | 53.8
C/C(=C\C(=O)c1cccnc1)Nc1ccc(O)cc1 | . | . | . | 81 | . | /
COc1ccc(C2CC(c3cccc(Cl)c3)n3nc(N)nc3N2)cc1 (configuration not stated) | . | . | . | 55 | . | 57
Cc1ccc(NC(=S)Nc2ccc3nc(-c4ccccn4)c(-c4ccccn4)nc3c2)cc1C | . | / | / | 44 | . | .
Cc1ccccc1-c1ccc(Nc2ccc(N3CCOCC3)cc2)nn1 | . | / | / | 59 | . | 53
O=c1c2ccccc2c(C=NCCCN2CCOCC2)c(O)n1Cc1ccc2c(c1)OCO2 | . | . | . | 43.7 | . | .
O=C(CN1C(=O)NC2(CCCC2)C1=O)Nc1cc(Cl)ccc1N1CCCCC1 | . | . | . | . | . | /
